Screens: PubChem, The Scripps Research Institute Molecular Screening Center
OX1R antag-1: blocks the human orexin 1 receptor | 330,000 compounds, 0.43% hits | CHO/OX1R cells, Fluo-8 calcium fluorescence, orexin A | inhibition, % at 5 µM | O43613;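 active = inhibition above its plate's threshold, mean inhibition of all tested compounds on the plate plus 3 SD, cut at about 37% in these data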
CHO parental Ca: signal in parental CHO cells, OX1R antagonist counter-screen | parental CHO-K1, ATP-induced calcium, Fluo-8 fluorescence | inhibition, % at 5.6 µM | 330,000 compounds, 0.63% hits | AID 463079;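 active = inhibition above that plate's mean sample inhibition plus 3 SD, cut at about 26% in these data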
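material = parental CHO cells | also added = ATP as calcium-mobilizing challenge | dosing = single point at 5.6 µM | detection = intracellular calcium via Fluo-8 no-wash fluorescent dye | read-out = % inhibition | benchmarks = low control ATP plus DMSO, high control DMSO only | repeats = one well per compound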
GPR7 antagonist: antagonists of human GPR7 (neuropeptides B/W receptor 1). GPR7-expressing cells, fluorescence antagonist assay. inhibition, % at 4.4 µM. 290,000 compounds, 1.1% hits; in the data active = inhibition above about 16%, passing the limit was not always enough;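 note: cells stimulated with the agonist NPW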
Target sequence (P48145 whole entry, looked up): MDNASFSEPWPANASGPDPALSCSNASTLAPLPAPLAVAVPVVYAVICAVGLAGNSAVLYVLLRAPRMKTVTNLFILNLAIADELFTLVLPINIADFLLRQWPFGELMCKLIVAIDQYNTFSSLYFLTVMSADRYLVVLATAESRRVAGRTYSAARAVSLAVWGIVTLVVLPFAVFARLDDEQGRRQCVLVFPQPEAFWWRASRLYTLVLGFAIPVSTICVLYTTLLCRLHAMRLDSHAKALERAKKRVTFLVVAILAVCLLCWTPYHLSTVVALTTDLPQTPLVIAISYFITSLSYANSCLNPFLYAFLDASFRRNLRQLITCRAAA
OX1R antag-2: OX1R (human) antagonism | OX1R-expressing cells, FRET antagonist read-out | inhibition, % at 6.6 µM | 330,000 compounds, 1.8% hits | AID 485270; in the data active = inhibition mostly above about 38%, no sharp cut-off; inactive = mostly below about 40%
TAAR1 antag: antagonists of human TAAR1. Q96RJ0. CHO RD-HGA16 TAAR1, Fluo-8 calcium fluorescence, antagonist. inhibition, % at 3 µM. 360,000 compounds, 1.5% hits. AID 624466;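 active = inhibition above a per-plate cutoff, the mean inhibition of test compounds on that plate plus 3 SD, cut at about 49% in these data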
Target sequence (Q96RJ0 whole entry, looked up): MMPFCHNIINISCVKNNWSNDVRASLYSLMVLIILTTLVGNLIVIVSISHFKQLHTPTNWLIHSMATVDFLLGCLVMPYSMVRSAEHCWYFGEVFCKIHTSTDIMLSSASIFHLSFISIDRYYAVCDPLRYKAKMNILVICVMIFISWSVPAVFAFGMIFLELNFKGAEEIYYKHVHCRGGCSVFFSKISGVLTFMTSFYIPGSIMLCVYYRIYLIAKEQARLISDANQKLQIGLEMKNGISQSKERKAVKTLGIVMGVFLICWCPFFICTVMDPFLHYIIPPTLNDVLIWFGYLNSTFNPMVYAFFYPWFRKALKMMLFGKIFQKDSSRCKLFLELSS
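Material: CHO RD-HGA16 cells bearing hTAAR1; compound dosing: one-point dosing, 3 µM nominal final; schedule: dye loading 75 min at 37 °C, then 30 min room temperature; measured by: calcium fluorescence with Fluo-8; control set: vehicle and agonist controls; replication: n of 1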
TAAR1 ag: human TAAR1 agonism; 360,000 compounds, 0.99% hits; CHO RD-HGA16 TAAR1, Fluo-8 calcium fluorescence; vehicle wells 0%, saturating PEA agonist 100%; Q96RJ0; activation, % at 3 µM;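 active = activation above the mean activation of all test compounds in the run plus 3 SD, cut at about 38% in these data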
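Benchmarks: low control DMSO, high control PEA (EC100); System: CHO RD-HGA16 cells carrying human TAAR1 plus Gα16; Detection: Fluo-8 fluorescence, 5 s baseline then 140 s kinetic read; Schedule: 17-24 h plating, Fluo-8 75 min 37 °C, 30 min RT; Read-out basis: % activation from peak over basal fluorescence ratio, DMSO-to-PEA scaled.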
TAAR1 nonsel count: nonselective antagonism, TAAR1 counter-screen; shares compounds with TAAR1 antag; counterscreen cell line, calcium fluorescence, antagonist mode; inhibition, % at 3 µM; 2,400 compounds, 77% hits; AID 651780; in the data active = inhibition above about 22%;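 note: CHO-Ga16 host cells stimulated with ATP at an EC80 level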
TAAR1 antag conf: confirmation of human TAAR1 antagonists; AID 651785; 2,400 compounds, 40% hits; TAAR1-expressing cells, fluorescence antagonist read-out; inhibition, % at 3 µM; shares compounds with TAAR1 antag; in the data active = inhibition above about 49%;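 note: CHO-Ga16 host cells challenged with agonist PEA near its EC80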
Ga16 ag counter: counter-screen for TAAR1 antagonists: nonselective Ga16 agonists. shares compounds with TAAR1 antag. Ga16-expressing cells, calcium fluorescence, agonist counterscreen. activation, % at 3 µM. 2,400 compounds, 18% hits. AID 651953; in the data active = activation above about 12%
TAAR1 ag counter: TAAR1 agonism, antagonist counter-screen; shares compounds with TAAR1 antag; hTAAR1 cell line, fluorescence activation, agonist mode; activation, % at 3 µM; 2,400 compounds, 2% hits; in the data active = activation above about 37%;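 note: CHO cells stably expressing TAAR1 with calcium dye readout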
Of the large screens only hits and unclear results are named; the others gave an inactive call (follow-up assays come after a bar, where shown). Shown are actives, neighbours in structure and some others; about 4.6% of the full set was active somewhere.

COc1ccc([C@H]2CC(=O)C=C(c3cccc(C(C)C)c3)C2)cc1	TAAR1 antag 50.5 (no result: GPR7 antagonist) | TAAR1 nonsel count inactive | TAAR1 antag conf inactive | Ga16 ag counter inactive | TAAR1 ag counter inactive
Cc1cc2c(=O)n(C)c(SCC(=O)Nc3ccccc3C)nc2s1	none (no result: GPR7 antagonist)
c1ccc(C(c2ccccc2)c2nc(-c3cccnc3)no2)cc1	none
COc1ccc(S(=O)(=O)N(CC(=O)Nc2ccc3c(c2)OCO3)c2ccccc2OC)cc1	TAAR1 antag 68.9 | TAAR1 nonsel count 27.1 | TAAR1 antag conf 56.2 | Ga16 ag counter inactive | TAAR1 ag counter inactive
CC(C)C[C@H](NC(=O)c1nc[nH]c1C(=O)NCC(=O)OCc1ccccc1)C(=O)OCc1ccccc1	TAAR1 antag 67 | TAAR1 nonsel count inactive | TAAR1 antag conf 53 | Ga16 ag counter inactive | TAAR1 ag counter inactive
Cc1cccc(NC(=O)c2oc3ccc(S(=O)(=O)N4CCOCC4)cc3c2C)c1C	TAAR1 antag 58 | TAAR1 nonsel count 31 | TAAR1 antag conf 51 | Ga16 ag counter inactive | TAAR1 ag counter inactive
N#Cc1ccc(-c2csc(NC(=O)/C=C/c3cccs3)n2)cc1	TAAR1 antag 61 | TAAR1 nonsel count 40 | TAAR1 antag conf 52 | Ga16 ag counter inactive | TAAR1 ag counter inactive
COc1cccc2oc3cc(C#CC4(O)CCCCC4)ccc3c(=O)c12	TAAR1 antag 57 | TAAR1 nonsel count 22 | TAAR1 antag conf inactive | Ga16 ag counter inactive | TAAR1 ag counter inactive
COc1ccccc1N1CCN(C(=O)c2sc3nc(C)nc(N4CCN(c5ccccn5)CC4)c3c2C)CC1	TAAR1 antag 55 | TAAR1 nonsel count inactive | TAAR1 antag conf inactive | Ga16 ag counter inactive | TAAR1 ag counter inactive
COc1ccc(-c2nc(C)sc2CC(=O)O)cc1OC	none
CN(Cc1ccccc1C#N)S(=O)(=O)c1cccs1	none
CSc1ccc(/C=C(\C#N)C(=O)NC2CCCCC2C)cc1 (centres undefined)	none
CCCC(=O)NNc1c2ccccc2nc2ccccc12	none
Cc1ccc(C(=O)N(NC2=NS(=O)(=O)c3ccccc32)S(=O)(=O)c2ccc(C)cc2)cc1	none
CCOC(=O)C(C)Sc1snnc1C (centres undefined)	none
Cc1cc(C)c2c(N)c(C(=O)c3cccc(Cl)c3)sc2n1	TAAR1 antag 63 | TAAR1 nonsel count 23 | TAAR1 antag conf inactive | Ga16 ag counter inactive | TAAR1 ag counter inactive
COc1cc(NC(=O)c2ccc(-c3cccc(F)c3)o2)ccc1NC(=O)c1ccccc1Cl	TAAR1 antag 55.4 (no result: GPR7 antagonist) | TAAR1 nonsel count 22.6 | TAAR1 antag conf inactive | Ga16 ag counter inactive | TAAR1 ag counter inactive
CCOC(=O)N1CCN(C(=O)C2CCN(S(=O)(=O)c3ccc(F)cc3)CC2)CC1	none
O=C(NC(=S)N(CCc1ccccc1)CCc1ccccc1)c1ccco1	none
O=C(NCc1ccc(F)cc1)c1ccc2c(c1)S(=O)(=O)c1ccccc1C2=O	TAAR1 antag 52 (no result: GPR7 antagonist) | TAAR1 nonsel count 25 | TAAR1 antag conf inactive | Ga16 ag counter inactive | TAAR1 ag counter inactive
Cc1ccc(NC(=O)CNc2ccc(Cl)cc2F)cc1	none
NC(=O)c1nsc(C(=O)N(c2cccc(O)c2)C(C(=O)NC2CCCC2)c2ccc(Cl)cc2)c1N (centres undefined)	TAAR1 antag 66 | TAAR1 nonsel count 25 | TAAR1 antag conf 53 | Ga16 ag counter inactive | TAAR1 ag counter inactive
COc1cc(C=O)ccc1OCC(=O)Nc1cccc(S(=O)(=O)N(C)c2ccccc2)c1	TAAR1 antag 62.6 (no result: GPR7 antagonist) | TAAR1 nonsel count 34.9 | TAAR1 antag conf 53.9 | Ga16 ag counter inactive | TAAR1 ag counter inactive
Cc1sc2ncnc(N3CCC(C(=O)N(C)CC(=O)Nc4cccc(F)c4)CC3)c2c1C	TAAR1 antag 68 (no result: OX1R antag-1, CHO parental Ca, GPR7 antagonist, OX1R antag-2) | TAAR1 nonsel count 32 | TAAR1 antag conf 55 | Ga16 ag counter 13 | TAAR1 ag counter inactive
O=C(CSc1ccc([N+](=O)[O-])cc1)NCC1CCCCC1	TAAR1 antag 104.7 | TAAR1 nonsel count inactive | TAAR1 antag conf inactive | Ga16 ag counter inactive | TAAR1 ag counter inactive
Cc1ccc(S(=O)(=O)N2CC=C(N)N2)cc1	none (no result: OX1R antag-1, CHO parental Ca, GPR7 antagonist, OX1R antag-2)
CC(=O)Oc1ccc(C(=O)Nc2cccc(-c3nnc(-c4ccco4)o3)c2)cc1	none
CCOc1ccc(C(C(=O)NC2CCCC2)N(C(=O)c2snc(C(N)=O)c2N)c2cccc(O)c2)cc1 (centres undefined)	TAAR1 antag 99 | TAAR1 nonsel count 37 | TAAR1 antag conf 81 | Ga16 ag counter inactive | TAAR1 ag counter inactive
CC(=O)Nc1cc(-c2ccc(CO)cc2)cn2c(-c3cccc(C(F)(F)F)c3)cnc12	TAAR1 antag 70 (no result: OX1R antag-1, CHO parental Ca, GPR7 antagonist, OX1R antag-2) | TAAR1 nonsel count 36 | TAAR1 antag conf 51 | Ga16 ag counter inactive | TAAR1 ag counter inactive
CCC(=O)N1CCN(c2ccc(Cl)cc2NC(=O)c2ccc([N+](=O)[O-])o2)CC1	none
CC1CCN(C(=O)CN(c2cccc(F)c2)S(C)(=O)=O)CC1	none
COc1ccc(CCNC(=O)c2ccc(-c3ccc([N+](=O)[O-])cc3)o2)cc1OC	TAAR1 antag 61.1 | TAAR1 nonsel count 22.0 | TAAR1 antag conf inactive | Ga16 ag counter inactive | TAAR1 ag counter inactive
Cc1c(C#N)c(O)n(C)c(=O)c1N=Nc1ccc(S(N)(=O)=O)cc1	none (no result: OX1R antag-1, CHO parental Ca, OX1R antag-2)
C[C@H](O)[C@@H]1CN2CCc3c([nH]c4ccc(-c5ccc6c(c5)OCO6)cc34)[C@@H]2C[C@@H]1N(C)C(=O)Nc1cc(Cl)cc(Cl)c1	none (no result: OX1R antag-1, CHO parental Ca, GPR7 antagonist, OX1R antag-2)
CCN(CC)S(=O)(=O)c1ccc(Cl)c(NC(=O)COc2ccc(OC)cc2[N+](=O)[O-])c1	none
C=CCNc1ncnc2c1ncn2[C@H]1CN(CCN2CCOCC2)C[C@@H](CO)O1	none (no result: OX1R antag-1, CHO parental Ca, GPR7 antagonist, OX1R antag-2)
COc1cc(-c2cc(NC=O)c3ncc(-c4ccc(C(C)=O)cc4)n3c2)cc(OC)c1OC	TAAR1 antag 53 (no result: OX1R antag-1, CHO parental Ca, GPR7 antagonist, OX1R antag-2) | TAAR1 nonsel count 23 | TAAR1 antag conf inactive | Ga16 ag counter inactive | TAAR1 ag counter inactive
CCN(C(=O)COC(=O)/C(C#N)=C/c1ccc(N(C)C)cc1)C1CCS(=O)(=O)C1 (centres undefined)	none (no result: GPR7 antagonist)
